Target: Protein kinase C alpha type (Mus musculus, UniProt P20444)
Test: Displacement of [3H]PDBu form mouse PKCalpha by scintillation counting
How it was run: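 Partially purified mouse PKCα; competition with [³H]PDBU. ID50 obtained by fitting a sigmoidal competition curve and converted to Ki = ID50/(1+L/Kd). Pure compounds tested at 6–7 concentrations; crude library compounds at a single 1 μM concentration. Triplicates per concentration, at least three experiments; mean ± SEM.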

CC(C)C(=O)OCC1(CO)C/C(=C/c2ccc(F)c(Cl)c2)C(=O)O1 (configuration not stated)
Ki: 119 nM

CC(C)(C)C(=O)OCC1(CO)C/C(=C/c2ccc(F)cc2)C(=O)O1 (racemic)
Ki: 88.4 nM

CC(C)C(=O)OCC1(CO)C/C(=C/c2ccc(-c3ccc(C(F)(F)F)cc3)cc2)C(=O)O1 (racemic)
Ki: 34.8 nM

CC(C)(C)C(=O)OCC1(CO)C/C(=C/c2ccc(Br)cc2)C(=O)O1 (racemic)
Ki: 26.1 nM

CCCC(CCC)C(=O)OCC1(CO)C/C(=C/c2ccccc2C(F)(F)F)C(=O)O1 (racemic)
Ki: 29.6 nM

CCCC(CCC)C(=O)OCC1(CO)C/C(=C/c2cccc(C(F)(F)F)c2)C(=O)O1 (racemic)
Ki: 15.5 nM

CC(C)(C)C(=O)OCC1(CO)C/C(=C/c2ccc(Cl)c(F)c2)C(=O)O1 (racemic)
Ki: 36.7 nM

CC(C)C(=O)OCC1(CO)C/C(=C/c2ccc(F)cc2)C(=O)O1 (racemic)
Ki: 273 nM

CC(C)C(=O)OCC1(CO)C/C(=C/c2ccc(Br)cc2)C(=O)O1 (racemic)
Ki: 72.6 nM

CC(C)(C)CC(=O)OCC1(CO)C/C(=C/c2ccc(Cl)cc2)C(=O)O1 (racemic)
Ki: 26.5 nM

CC(C)(C)CC(=O)OCC1(CO)C/C(=C/c2ccc(Br)cc2)C(=O)O1 (racemic)
Ki: 50.2 nM

CCCC(CCC)C(=O)OCC1(CO)C/C(=C/c2cc(C(F)(F)F)cc(C(F)(F)F)c2)C(=O)O1 (racemic)
Ki: 27.3 nM

CC(C)(C)CC(=O)OCC1(CO)C/C(=C/c2ccc(OC(F)(F)F)cc2)C(=O)O1 (racemic)
Ki: 24.6 nM

CC(C)(C)C(=O)OCC1(CO)C/C(=C/c2ccc(F)c(Br)c2)C(=O)O1 (racemic)
Ki: 19.3 nM

CC(C)(C)CC(=O)OCC1(CO)C/C(=C/c2ccccc2C(F)(F)F)C(=O)O1 (racemic)
Ki: 41.4 nM

CC(C)(C)CC(=O)OCC1(CO)C/C(=C/c2cc(C(F)(F)F)cc(C(F)(F)F)c2)C(=O)O1 (racemic)
Ki: 51.1 nM

CC(C)C(=O)OCC1(CO)C/C(=C/c2ccc(C(F)(F)F)cc2)C(=O)O1 (racemic)
Ki: 78 nM

CC(C)C(=O)OCC1(CO)C/C(=C/c2ccc(OC(F)(F)F)cc2)C(=O)O1 (racemic)
Ki: 54.7 nM

CC(C)(C)CC(=O)OCC1(CO)C/C(=C/c2ccc(F)c(Cl)c2)C(=O)O1 (racemic)
Ki: 26.4 nM

CC(C)(C)CC(=O)OCC1(CO)C/C(=C/c2ccc(Cl)c(F)c2)C(=O)O1 (racemic)
Ki: 45.1 nM

CCCC(CCC)C(=O)OCC1(CO)C/C(=C/c2ccc(Br)cc2)C(=O)O1 (racemic)
Ki: 10.7 nM

CCCCC(CC)C(=O)OCC1(CO)C/C(=C/c2ccc(-c3ccc(C(F)(F)F)cc3)cc2)C(=O)O1 (racemic)
Ki: 27.4 nM

CC(CC(=O)OCC1(CO)C/C(=C/c2ccc(F)cc2)C(=O)O1)CC(C)(C)C (racemic)
Ki: 16.8 nM

CCCCC(CC)C(=O)OCC1(CO)C/C(=C/c2ccc(OC(F)(F)F)cc2)C(=O)O1 (racemic)
Ki: 15.2 nM

CCCCC(CC)C(=O)OCC1(CO)C/C(=C/c2ccccc2C(F)(F)F)C(=O)O1 (racemic)
Ki: 22.8 nM

CCCCC(CC)C(=O)OCC1(CO)C/C(=C/c2cc(C(F)(F)F)cc(C(F)(F)F)c2)C(=O)O1 (racemic)
Ki: 17.3 nM

CC(CC(=O)OCC1(CO)C/C(=C/c2ccc(C(F)(F)F)cc2)C(=O)O1)CC(C)(C)C (racemic)
Ki: 18.4 nM

CC(CC(=O)OCC1(CO)C/C(=C/c2ccc(-c3ccc(C(F)(F)F)cc3)cc2)C(=O)O1)CC(C)(C)C (racemic)
Ki: 49.7 nM

CCCCC(CC)C(=O)OCC1(CO)C/C(=C/c2cccc(C(F)(F)F)c2)C(=O)O1 (racemic)
Ki: 9.4 nM

CCCC(CCC)C(=O)OCC1(CO)C/C(=C/c2ccc(-c3ccc(C(F)(F)F)cc3)cc2)C(=O)O1 (racemic)
Ki: 40.6 nM

CC(CC(=O)OCC1(CO)C/C(=C/c2cc(C(F)(F)F)cc(C(F)(F)F)c2)C(=O)O1)CC(C)(C)C (racemic)
Ki: 30.1 nM

CC(CC(=O)OCC1(CO)C/C(=C/c2ccc(F)c(Cl)c2)C(=O)O1)CC(C)(C)C (racemic)
Ki: 22.4 nM

CC(CC(=O)OCC1(CO)C/C(=C/c2ccc(Cl)c(F)c2)C(=O)O1)CC(C)(C)C (racemic)
Ki: 38.3 nM

CC(CC(=O)OCC1(CO)C/C(=C/c2ccc(Br)cc2)C(=O)O1)CC(C)(C)C (racemic)
Ki: 27.3 nM

CCCC(CCC)C(=O)OCC1(CO)C/C(=C/c2ccc(OC(F)(F)F)cc2)C(=O)O1 (racemic)
Ki: 16.4 nM

CCCC(CCC)C(=O)OCC1(CO)C/C(=C/c2ccc(Cl)cc2)C(=O)O1 (racemic)
Ki: 13.1 nM

CC(C)(C)CC(=O)OCC1(CO)C/C(=C/c2ccc(F)c(Br)c2)C(=O)O1 (racemic)
Ki: 19.3 nM

CCC(C(=O)OCC1(CO)C/C(=C/c2ccc(Br)cc2)C(=O)O1)c1ccccc1 (racemic)
Ki: 33 nM

CCC(C(=O)OCC1(CO)C/C(=C/c2ccc(F)c(Cl)c2)C(=O)O1)c1ccccc1 (racemic)
Ki: 31.9 nM

CC(CC(=O)OCC1(CO)C/C(=C/c2ccc(F)c(Br)c2)C(=O)O1)CC(C)(C)C (racemic)
Ki: 17.4 nM

CCC(C(=O)OCC1(CO)C/C(=C/c2ccc(F)cc2)C(=O)O1)c1ccccc1 (racemic)
Ki: 84.3 nM

CCC(C(=O)OCC1(CO)C/C(=C/c2ccccc2C(F)(F)F)C(=O)O1)c1ccccc1 (racemic)
Ki: 59 nM

CCC(C(=O)OCC1(CO)C/C(=C/c2ccc(Cl)cc2)C(=O)O1)c1ccccc1 (racemic)
Ki: 47.6 nM

CCC(C(=O)OCC1(CO)C/C(=C/c2cc(C(F)(F)F)cc(C(F)(F)F)c2)C(=O)O1)c1ccccc1 (racemic)
Ki: 52.9 nM

CCC(C(=O)OCC1(CO)C/C(=C/c2ccc(C(F)(F)F)cc2)C(=O)O1)c1ccccc1 (racemic)
Ki: 41.7 nM

CCC(C(=O)OCC1(CO)C/C(=C/c2ccc(OC(F)(F)F)cc2)C(=O)O1)c1ccccc1 (racemic)
Ki: 82.7 nM

CCCCC(CC)C(=O)OCC1(CO)C/C(=C/c2ccc(F)c(Cl)c2)C(=O)O1 (racemic)
Ki: 11 nM

O=C1OC(CO)(COC(=O)C(c2ccccc2)c2ccccc2)C/C1=C/c1ccc(C(F)(F)F)cc1 (racemic)
Ki: 52.4 nM

CC(C)(C)C(=O)OCC1(CO)C/C(=C/c2ccccc2C(F)(F)F)C(=O)O1 (racemic)
Ki: 54.5 nM

CC(C)(C)C(=O)OCC1(CO)C/C(=C/c2cccc(C(F)(F)F)c2)C(=O)O1 (racemic)
Ki: 28.1 nM

CC(C)(C)C(=O)OCC1(CO)C/C(=C/c2cc(C(F)(F)F)cc(C(F)(F)F)c2)C(=O)O1 (racemic)
Ki: 39.8 nM

CC(C)(C)C(=O)OCC1(CO)C/C(=C/c2ccc(OC(F)(F)F)cc2)C(=O)O1 (racemic)
Ki: 22.5 nM

O=C1OC(CO)(COC(=O)C(c2ccccc2)c2ccccc2)C/C1=C/c1ccc(Br)cc1 (racemic)
Ki: 58.9 nM

O=C1OC(CO)(COC(=O)C(c2ccccc2)c2ccccc2)C/C1=C/c1ccc(F)c(Cl)c1 (racemic)
Ki: 73 nM

O=C1OC(CO)(COC(=O)C(c2ccccc2)c2ccccc2)C/C1=C/c1ccc(OC(F)(F)F)cc1 (racemic)
Ki: 97.6 nM

O=C1OC(CO)(COC(=O)C(c2ccccc2)c2ccccc2)C/C1=C/c1ccccc1C(F)(F)F (racemic)
Ki: 133 nM

O=C1OC(CO)(COC(=O)C(c2ccccc2)c2ccccc2)C/C1=C/c1cccc(C(F)(F)F)c1 (racemic)
Ki: 61.9 nM

O=C1OC(CO)(COC(=O)C(c2ccccc2)c2ccccc2)C/C1=C/c1ccc(F)cc1 (racemic)
Ki: 81.8 nM

O=C1OC(CO)(COC(=O)C(c2ccccc2)c2ccccc2)C/C1=C/c1ccc(Cl)c(F)c1 (racemic)
Ki: 90.7 nM

CCC(C(=O)OCC1(CO)C/C(=C/c2ccc(F)c(Br)c2)C(=O)O1)c1ccccc1 (racemic)
Ki: 22.3 nM

CC(C)C(=O)OCC1(CO)C/C(=C/c2ccc(F)c(Br)c2)C(=O)O1 (racemic)
Ki: 60.6 nM

CC(C)C(=O)OCC1(CO)C/C(=C/c2ccc(Cl)cc2)C(=O)O1 (racemic)
Ki: 88.2 nM

O=C1OC(CO)(COC(=O)C(c2ccccc2)c2ccccc2)C/C1=C/c1ccc(-c2ccc(C(F)(F)F)cc2)cc1 (racemic)
Ki: 111 nM

CC(C)(C)C(=O)OCC1(CO)C/C(=C/c2ccc(Cl)cc2)C(=O)O1 (racemic)
Ki: 29.4 nM

CC(C)(C)CC(=O)OCC1(CO)C/C(=C/c2ccc(F)cc2)C(=O)O1 (racemic)
Ki: 108 nM

CC(C)(C)CC(=O)OCC1(CO)C/C(=C/c2cccc(C(F)(F)F)c2)C(=O)O1 (racemic)
Ki: 23.2 nM

CC(C)(C)CC(=O)OCC1(CO)C/C(=C/c2ccc(C(F)(F)F)cc2)C(=O)O1 (racemic)
Ki: 24.7 nM

CC(C)C(=O)OCC1(CO)C/C(=C/c2ccc(Cl)c(F)c2)C(=O)O1 (racemic)
Ki: 87.6 nM

CC(C)(C)CC(=O)OCC1(CO)C/C(=C/c2ccc(-c3ccc(C(F)(F)F)cc3)cc2)C(=O)O1 (racemic)
Ki: 37 nM

CCCCC(CC)C(=O)OCC1(CO)C/C(=C/c2ccc(Br)cc2)C(=O)O1 (racemic)
Ki: 8.5 nM

CCC(C(=O)OCC1(CO)C/C(=C/c2cccc(C(F)(F)F)c2)C(=O)O1)c1ccccc1 (racemic)
Ki: 30.2 nM

CCC(C(=O)OCC1(CO)C/C(=C/c2ccc(Cl)c(F)c2)C(=O)O1)c1ccccc1 (racemic)
Ki: 45.1 nM

CC(CC(=O)OCC1(CO)C/C(=C/c2ccccc2C(F)(F)F)C(=O)O1)CC(C)(C)C (racemic)
Ki: 33.3 nM

CCCCCC/C=C1/CC(CO)(COC(=O)CCCCCC)OC1=O (racemic)
Ki: 37 nM

CCCCC(CC)C(=O)OCC1(CO)C/C(=C/c2ccc(F)cc2)C(=O)O1 (racemic)
Ki: 15.1 nM

CC(CC(=O)OCC1(CO)C/C(=C/c2ccc(Cl)cc2)C(=O)O1)CC(C)(C)C (racemic)
Ki: 16.8 nM

CC(CC(=O)OCC1(CO)C/C(=C/c2ccc(OC(F)(F)F)cc2)C(=O)O1)CC(C)(C)C (racemic)
Ki: 20.4 nM

CC(C)(C)C(=O)OCC1(CO)C/C(=C/c2ccc(C(F)(F)F)cc2)C(=O)O1 (racemic)
Ki: 36.3 nM

O=C1OC(CO)(COC(=O)C(c2ccccc2)c2ccccc2)C/C1=C/c1cc(C(F)(F)F)cc(C(F)(F)F)c1 (racemic)
Ki: 79.5 nM

O=C1OC(CO)(COC(=O)C(c2ccccc2)c2ccccc2)C/C1=C/c1ccc(Cl)cc1 (racemic)
Ki: 73.4 nM

CC(C)(C)C(=O)OCC1(CO)C/C(=C/c2ccc(-c3ccc(C(F)(F)F)cc3)cc2)C(=O)O1 (racemic)
Ki: 27.2 nM

O=C1OC(CO)(COC(=O)C(c2ccccc2)c2ccccc2)C/C1=C/c1ccc(F)c(Br)c1 (racemic)
Ki: 37.9 nM

Source: ChEMBL document CHEMBL1139414, “Conformationally constrained analogues of diacylglycerol. 29. Cells sort diacylglycerol-lactone chemical zip codes to produce diverse and selective biological activities” (J Med Chem, 2008)
